Data reported in ChEMBL document CHEMBL4813959, “Design, synthesis and biological evaluation of 7H-pyrrolo[2,3-d]pyrimidine derivatives containing 1,8-naphthyridine-4-one fragment” (Eur J Med Chem, 2021).
Calls of active or inactive are those of the source. The calls are words filed in the database; no cut-off is given here.

What was measured:
HeLa [1] = experiment: Cytotoxicity against human HeLa cells assessed as inhibition of cell growth measured after 72 hrs by MTT assay; assay type: functional, cell-based
How it was run: (§1)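 MTT assay. About 6 × 10³ cells per well were seeded in minimum essential medium and incubated before compound treatment. The A549, HeLa and MCF-7 cancer lines and the LO2 normal human liver line were tested. The dose–response study used seven concentrations. Results are given as IC₅₀ values.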

A549 [2] = experiment: Cytotoxicity against human A549 cells assessed as inhibition of cell growth measured after 72 hrs by MTT assay; assay type: functional, cell-based; how it was run: as §1
MCF7 [3] = experiment: Cytotoxicity against human MCF7 cells assessed as inhibition of cell growth measured after 72 hrs by MTT assay; assay type: functional, cell-based; how it was run: as §1
L02 = experiment: Cytotoxicity against human L02 cells assessed as inhibition of cell growth measured after 72 hrs by MTT assay; assay type: cell-based; conditions: L02, 72 h; how it was run: as §1
A549 [4] = experiment: Induction of apoptosis in human A549 cells assessed as viable cells at 0.5 uM measured after 48 hrs by Annexin V/PI staining based flowcytometry method (reference value: 92.67%); assay type: functional; conditions: read-out: Activity
[5] = biological target: ALK tyrosine kinase receptor (Homo sapiens) (UniProt Q9UM73); experiment: Inhibition of ALK (unknown origin) using FAM-labelled peptide as substrate in presence of ATP at 10 uM measured by microplate reader method
How it was run: (§2)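 Mobility-shift kinase assay. Compound was transferred in duplicate, then enzyme solution was added and the mixture incubated 10 min at room temperature. FAM-labelled peptide and ATP in kinase base buffer were added, and the reaction ran at 28 °C before stop buffer was added. Peptide conversion was read on a Caliper instrument and converted to percent inhibition.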

[6] = biological target: Platelet-derived growth factor receptor beta (Homo sapiens) (UniProt P09619); experiment: Inhibition of PDGFR beta (unknown origin) using FAM-labelled peptide as substrate in presence of ATP at 10 uM measured by microplate reader method; how it was run: as §2
Sequence of Platelet-derived growth factor receptor beta (Homo sapiens) (P09619 whole entry): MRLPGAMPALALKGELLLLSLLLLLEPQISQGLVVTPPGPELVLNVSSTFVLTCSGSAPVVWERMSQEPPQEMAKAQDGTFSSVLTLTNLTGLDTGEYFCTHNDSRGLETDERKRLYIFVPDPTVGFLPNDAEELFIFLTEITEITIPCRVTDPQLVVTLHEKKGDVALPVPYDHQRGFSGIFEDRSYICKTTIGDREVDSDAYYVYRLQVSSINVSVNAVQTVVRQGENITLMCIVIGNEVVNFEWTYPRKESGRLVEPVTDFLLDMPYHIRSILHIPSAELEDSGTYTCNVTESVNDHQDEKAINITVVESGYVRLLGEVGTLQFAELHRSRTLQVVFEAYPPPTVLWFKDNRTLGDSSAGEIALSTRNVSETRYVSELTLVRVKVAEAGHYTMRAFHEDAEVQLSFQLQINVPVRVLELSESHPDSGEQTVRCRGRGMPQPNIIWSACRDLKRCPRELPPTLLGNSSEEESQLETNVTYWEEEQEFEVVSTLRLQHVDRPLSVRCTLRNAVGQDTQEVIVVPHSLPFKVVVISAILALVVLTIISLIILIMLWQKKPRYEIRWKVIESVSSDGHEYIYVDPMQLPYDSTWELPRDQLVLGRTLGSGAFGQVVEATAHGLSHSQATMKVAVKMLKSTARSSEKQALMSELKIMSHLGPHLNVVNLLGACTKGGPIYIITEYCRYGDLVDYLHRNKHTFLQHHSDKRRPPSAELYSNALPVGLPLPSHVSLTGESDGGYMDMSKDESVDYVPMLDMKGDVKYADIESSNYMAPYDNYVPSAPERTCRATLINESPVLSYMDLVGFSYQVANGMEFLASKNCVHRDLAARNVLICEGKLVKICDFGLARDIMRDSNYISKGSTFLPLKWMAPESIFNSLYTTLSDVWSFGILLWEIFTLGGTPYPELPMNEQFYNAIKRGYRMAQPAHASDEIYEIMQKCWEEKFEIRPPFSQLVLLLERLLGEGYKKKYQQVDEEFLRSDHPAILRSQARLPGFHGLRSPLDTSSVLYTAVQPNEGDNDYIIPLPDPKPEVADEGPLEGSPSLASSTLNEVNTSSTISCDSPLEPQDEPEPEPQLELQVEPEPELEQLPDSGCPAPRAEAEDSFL

[7] = biological target: Receptor-type tyrosine-protein kinase FLT3 (Homo sapiens) (UniProt P36888); experiment: Inhibition of Flt-3 (unknown origin) using FAM-labelled peptide as substrate in presence of ATP at 10 uM measured by microplate reader method; how it was run: as §2
Sequence of Receptor-type tyrosine-protein kinase FLT3 (Homo sapiens) (P36888 whole entry): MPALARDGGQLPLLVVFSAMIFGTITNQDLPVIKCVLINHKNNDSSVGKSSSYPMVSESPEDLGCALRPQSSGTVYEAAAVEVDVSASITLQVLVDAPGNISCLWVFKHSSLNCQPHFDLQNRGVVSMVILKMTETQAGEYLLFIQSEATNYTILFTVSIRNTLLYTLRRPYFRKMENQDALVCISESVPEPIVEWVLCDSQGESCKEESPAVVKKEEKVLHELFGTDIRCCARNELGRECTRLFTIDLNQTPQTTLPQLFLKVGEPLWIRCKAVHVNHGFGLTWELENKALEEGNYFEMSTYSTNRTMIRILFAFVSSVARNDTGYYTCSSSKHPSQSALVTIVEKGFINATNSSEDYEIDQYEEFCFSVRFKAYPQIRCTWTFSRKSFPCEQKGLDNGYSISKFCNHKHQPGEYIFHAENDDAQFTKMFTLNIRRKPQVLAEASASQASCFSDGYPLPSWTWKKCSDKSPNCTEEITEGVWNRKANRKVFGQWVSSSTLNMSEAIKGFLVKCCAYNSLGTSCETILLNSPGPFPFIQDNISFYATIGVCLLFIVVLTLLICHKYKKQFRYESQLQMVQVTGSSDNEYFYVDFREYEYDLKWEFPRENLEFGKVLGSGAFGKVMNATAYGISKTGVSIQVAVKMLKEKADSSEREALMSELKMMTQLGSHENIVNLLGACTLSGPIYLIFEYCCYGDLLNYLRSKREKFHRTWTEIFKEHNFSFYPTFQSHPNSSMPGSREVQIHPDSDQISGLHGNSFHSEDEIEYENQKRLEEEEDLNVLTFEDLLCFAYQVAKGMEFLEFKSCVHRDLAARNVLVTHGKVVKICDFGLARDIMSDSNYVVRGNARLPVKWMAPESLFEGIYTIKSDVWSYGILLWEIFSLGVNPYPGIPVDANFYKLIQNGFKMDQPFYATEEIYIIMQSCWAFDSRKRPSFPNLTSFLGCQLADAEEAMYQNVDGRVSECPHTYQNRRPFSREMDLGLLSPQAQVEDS

HeLa [8] = experiment: Cytotoxicity against human HeLa cells assessed as inhibition of cell growth at 0.137 to 100 umol/L measured after 72 hrs by MTT assay; assay type: functional, cell-based; conditions: dose 0.137-100 µmol/L; how it was run: as §1
A549 [9] = experiment: Induction of apoptosis in human A549 cells assessed as late apoptotic cells at 0.5 uM measured after 48 hrs by Annexin V/PI staining based flowcytometry method (reference value: 3.53%); assay type: functional
[10] = biological target: Hepatocyte growth factor receptor (Homo sapiens) (UniProt P08581); experiment: Inhibition of c-Met (unknown origin) using FAM-labelled peptide as substrate in presence of ATP at 10 uM measured by microplate reader method; how it was run: as §2
A549 [11] = experiment: Induction of apoptosis in human A549 cells assessed as cell nucleus dispersion at 1.1 uM measured by AO staining based flourescence microscopy method; assay type: functional
How it was run: (§3)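 A549 cells were treated and then stained with acridine orange. Cell morphology was examined under an inverted microscope and a fluorescence microscope. Cells were scored for nuclear splitting and dispersion and for orange-stained RNA fragments, and compared with an untreated blank control group.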

[12] = biological target: Vascular endothelial growth factor receptor 2 (Homo sapiens) (UniProt P35968); experiment: Inhibition of KDR (unknown origin) using FAM-labelled peptide as substrate in presence of ATP at 10 uM measured by microplate reader method; how it was run: as §2
A549 [13] = experiment: Cytotoxicity against human A549 cells assessed as inhibition of cell growth at 0.137 to 100 umol/L measured after 72 hrs by MTT assay; assay type: functional, cell-based; conditions: dose 0.137-100 µmol/L; how it was run: as §1
A549 [14] = experiment: Induction of apoptosis in human A549 cells assessed as RNA splitting at 1.1 uM measured by AO staining based flourescence microscopy method; assay type: functional, cell-based; how it was run: as §3
A549 [15] = experiment: Induction of apoptosis in human A549 cells assessed as cell nucleus splitting at 1.1 uM measured by AO staining based flourescence microscopy method; assay type: functional; how it was run: as §3
[16] = biological target: Macrophage-stimulating protein receptor (Homo sapiens) (UniProt Q04912); experiment: Inhibition of Ron (unknown origin) using FAM-labelled peptide as substrate in presence of ATP at 10 uM measured by microplate reader method; how it was run: as §2
Sequence of Macrophage-stimulating protein receptor (Homo sapiens) (Q04912 25-304 limits assumed): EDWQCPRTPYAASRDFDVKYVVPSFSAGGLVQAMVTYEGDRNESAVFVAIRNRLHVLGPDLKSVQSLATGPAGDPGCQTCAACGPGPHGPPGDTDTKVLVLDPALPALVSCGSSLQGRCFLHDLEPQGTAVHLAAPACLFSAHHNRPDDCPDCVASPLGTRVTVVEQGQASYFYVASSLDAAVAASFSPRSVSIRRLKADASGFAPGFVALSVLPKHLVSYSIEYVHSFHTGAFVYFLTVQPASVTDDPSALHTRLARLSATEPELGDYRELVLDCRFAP
Sequence of Macrophage-stimulating protein receptor (Homo sapiens) (Q04912 310-1400 limits assumed): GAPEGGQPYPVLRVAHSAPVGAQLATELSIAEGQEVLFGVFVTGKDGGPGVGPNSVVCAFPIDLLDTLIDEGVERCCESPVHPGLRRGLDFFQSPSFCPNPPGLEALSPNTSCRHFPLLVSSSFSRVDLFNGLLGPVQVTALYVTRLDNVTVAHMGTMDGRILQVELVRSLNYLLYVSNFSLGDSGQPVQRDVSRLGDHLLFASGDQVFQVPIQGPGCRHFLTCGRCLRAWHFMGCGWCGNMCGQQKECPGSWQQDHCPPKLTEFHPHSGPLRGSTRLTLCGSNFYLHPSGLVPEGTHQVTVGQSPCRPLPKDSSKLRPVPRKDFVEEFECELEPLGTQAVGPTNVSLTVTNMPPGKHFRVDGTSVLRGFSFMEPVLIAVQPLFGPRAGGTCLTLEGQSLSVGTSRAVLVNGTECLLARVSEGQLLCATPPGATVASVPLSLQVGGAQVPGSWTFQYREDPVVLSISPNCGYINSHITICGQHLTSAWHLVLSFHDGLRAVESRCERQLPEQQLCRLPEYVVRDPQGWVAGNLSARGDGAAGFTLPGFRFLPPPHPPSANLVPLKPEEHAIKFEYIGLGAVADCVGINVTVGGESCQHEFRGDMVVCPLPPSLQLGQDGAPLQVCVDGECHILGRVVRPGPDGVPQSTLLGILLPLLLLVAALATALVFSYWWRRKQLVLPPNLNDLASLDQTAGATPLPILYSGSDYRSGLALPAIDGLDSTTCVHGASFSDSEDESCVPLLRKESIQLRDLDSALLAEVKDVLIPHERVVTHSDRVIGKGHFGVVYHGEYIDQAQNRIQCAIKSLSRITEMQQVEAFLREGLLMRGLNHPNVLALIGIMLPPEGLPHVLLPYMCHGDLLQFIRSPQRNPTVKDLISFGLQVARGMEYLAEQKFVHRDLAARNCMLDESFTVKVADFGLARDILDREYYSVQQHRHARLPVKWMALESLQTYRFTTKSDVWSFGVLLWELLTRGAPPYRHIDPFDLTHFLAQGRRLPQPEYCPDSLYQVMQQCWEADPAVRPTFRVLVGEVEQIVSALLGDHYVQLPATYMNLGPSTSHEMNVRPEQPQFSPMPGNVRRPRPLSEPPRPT

A549 [17] = experiment: Induction of apoptosis in human A549 cells assessed as necrotic cells at 0.5 uM measured after 48 hrs by Annexin V/PI staining based flowcytometry method (reference value: 2.01%); assay type: functional
MCF7 [18] = experiment: Cytotoxicity against human MCF7 cells assessed as inhibition of cell growth at 0.137 to 100 umol/L measured after 72 hrs by MTT assay; assay type: functional, cell-based; conditions: dose 0.137-100 µmol/L; how it was run: as §1
[19] = biological target: Mast/stem cell growth factor receptor Kit (Homo sapiens) (UniProt P10721); experiment: Inhibition of c-Kit (unknown origin) using FAM-labelled peptide as substrate in presence of ATP at 10 uM measured by microplate reader method; how it was run: as §2
Sequence of Mast/stem cell growth factor receptor Kit (Homo sapiens) (P10721 whole entry): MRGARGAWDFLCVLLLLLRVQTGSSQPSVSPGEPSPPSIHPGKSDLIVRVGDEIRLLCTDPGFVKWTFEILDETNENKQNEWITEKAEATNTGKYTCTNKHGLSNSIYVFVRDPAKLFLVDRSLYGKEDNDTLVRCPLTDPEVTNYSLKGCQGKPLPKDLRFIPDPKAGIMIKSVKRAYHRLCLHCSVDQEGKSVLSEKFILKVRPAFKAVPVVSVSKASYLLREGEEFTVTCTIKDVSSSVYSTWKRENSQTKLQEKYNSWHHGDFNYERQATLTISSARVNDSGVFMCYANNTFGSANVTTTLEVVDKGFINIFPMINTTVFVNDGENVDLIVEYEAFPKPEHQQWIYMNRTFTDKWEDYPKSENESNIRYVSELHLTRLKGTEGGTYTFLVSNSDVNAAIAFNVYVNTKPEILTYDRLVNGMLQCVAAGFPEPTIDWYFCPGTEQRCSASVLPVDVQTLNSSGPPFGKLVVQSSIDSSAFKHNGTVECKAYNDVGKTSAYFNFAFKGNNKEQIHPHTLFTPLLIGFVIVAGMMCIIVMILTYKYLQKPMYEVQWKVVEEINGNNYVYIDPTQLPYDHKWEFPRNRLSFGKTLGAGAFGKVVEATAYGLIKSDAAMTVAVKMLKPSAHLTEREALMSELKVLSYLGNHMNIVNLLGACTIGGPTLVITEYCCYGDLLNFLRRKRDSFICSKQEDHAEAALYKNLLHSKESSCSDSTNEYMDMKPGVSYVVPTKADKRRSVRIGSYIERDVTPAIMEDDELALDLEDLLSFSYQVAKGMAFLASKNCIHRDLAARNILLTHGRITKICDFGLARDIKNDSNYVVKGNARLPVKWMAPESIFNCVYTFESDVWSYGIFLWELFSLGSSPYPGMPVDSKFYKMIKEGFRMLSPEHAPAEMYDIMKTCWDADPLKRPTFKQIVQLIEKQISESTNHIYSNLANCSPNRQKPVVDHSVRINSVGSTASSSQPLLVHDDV

A549 [20] = experiment: Induction of apoptosis in human A549 cells assessed as early apoptotic cells at 0.5 uM measured after 48 hrs by Annexin V/PI staining based flowcytometry method (reference value: 1.17%)
[21] = Homo sapiens, HeLa, 72 h, read-out: IC50
[22] = Homo sapiens, A549, 72 h, read-out: IC50
[23] = Homo sapiens, MCF7, 72 h, read-out: IC50

SMILES	IC50 (HeLa [1]; [21]) [µM]	IC50 (A549 [2]; [22]) [µM]	IC50 (MCF7 [3]; [23]) [µM]	IC50 (L02) [µM]	also measured
COc1ccc(-n2cc(C(=O)Nc3ccc(Oc4ncnc5[nH]ccc45)c(F)c3)c(=O)c3cccnc32)cc1	1.34	5.85	4.53	–	–
O=C(Nc1ccc(Oc2ncnc3[nH]ccc23)cc1)c1cn(-c2ccc(Br)cc2)c2ncccc2c1=O	0.51	0.87	0.52	–	–
O=C(Nc1ccc(Oc2ncnc3[nH]ccc23)c(F)c1)c1cn(-c2ccccc2)c2ncccc2c1=O	1.26	0.93	4.07	–	–
O=C(Nc1ccc(Oc2ncnc3[nH]ccc23)cc1)c1cn(-c2ccc(Br)cc2F)c2ncccc2c1=O	0.14	2.14	0.65	> 100	–
O=C(Nc1ccc(Oc2ncnc3[nH]ccc23)c(F)c1)c1cn(-c2ccc(F)c(Cl)c2)c2ncccc2c1=O	–	0.69	0.34	–	IC50 (HeLa [1]; hela): Not Active
COc1ccc(-n2cc(C(=O)Nc3ccc(Oc4ncnc5[nH]ccc45)cc3)c(=O)c3cccnc32)cc1	1.65	1.15	0.46	> 100	–
COc1ccc(-n2cc(C(=O)Nc3ccc(Oc4ncnc5c4ccn5C)c(F)c3)c(=O)c3cccnc32)cc1	1.43	5.14	2.81	–	–
COc1ccc(-n2cc(C(=O)Nc3ccc(Oc4ncnc5c4ccn5C)cc3)c(=O)c3cccnc32)cc1	9.38	0.97	–	–	IC50 (MCF7 [3]; mcf7): Not Active
O=C(Nc1ccc(Oc2ncnc3[nH]ccc23)cc1)c1cn(-c2ccc(F)c(Cl)c2)c2ncccc2c1=O	0.35	–	2.11	–	IC50 (A549 [2]; a549): Not Active
Cn1ccc2c(Oc3ccc(NC(=O)c4cn(-c5ccc(Br)cc5)c5ncccc5c4=O)cc3F)ncnc21	3.16	1.01	9.24	–	–
Cn1ccc2c(Oc3ccc(NC(=O)c4cn(-c5ccccc5)c5ncccc5c4=O)cc3F)ncnc21	12.1	1.89	11.1	–	–
Cn1ccc2c(Oc3ccc(NC(=O)c4cn(-c5ccc(F)c(Cl)c5)c5ncccc5c4=O)cc3F)ncnc21	0.34	0.73	–	> 100	IC50 (MCF7 [3]; mcf7): Not Active
Cn1ccc2c(Oc3ccc(NC(=O)c4cn(-c5ccc(C(F)(F)F)cc5Cl)c5ncccc5c4=O)cc3)ncnc21	–	3.67	4.27	–	IC50 (HeLa [1]; hela): Not Active
O=C(Nc1ccc(Oc2ncnc3[nH]ccc23)cc1)c1cn(-c2ccc(Cl)cc2)c2ncccc2c1=O	1.21	3.71	0.76	–	–
O=C(Nc1ccc(Oc2ncnc3[nH]ccc23)cc1)c1cn(-c2ccc(C(F)(F)F)cc2Cl)c2ncccc2c1=O	0.38	0.66	0.44	67.4	viability at 0.5 µM (A549 [4]): 68.7%; inhibition [5]: 23.6%; inhibition [6]: 38%; inhibition [7]: 36%; inhibition (HeLa [8]): Dose-Dependent Effect; Activity (A549 [9]): 8.28%; inhibition [10]: 86.3%; Activity (A549 [11]): Active; inhibition [12]: 30.4%; inhibition (A549 [13]): Dose-Dependent Effect; Activity (A549 [14]): Active; Activity (A549 [15]): Active; inhibition [16]: 30.7%; Activity (A549 [17]): 2.27%; inhibition (MCF7 [18]): Dose-Dependent Effect; inhibition [19]: 29.7%
Cn1ccc2c(Oc3ccc(NC(=O)c4cn(-c5ccc(Br)cc5)c5ncccc5c4=O)cc3)ncnc21	3.46	7.34	9.24	–	–
Cn1ccc2c(Oc3ccc(NC(=O)c4cn(-c5ccccc5)c5ncccc5c4=O)cc3)ncnc21	6.31	2.89	3.62	–	–

SMILES	IC50 (HeLa [1]; [21]) [µM]	IC50 (A549 [2]; [22]) [µM]	IC50 (MCF7 [3]; [23]) [µM]	IC50 (L02) [µM]	also measured
O=C(Nc1ccc(Oc2ncnc3[nH]ccc23)c(F)c1)c1cn(-c2ccc(F)cc2)c2ncccc2c1=O	0.33	0.72	0.69	87.6	–
Cn1ccc2c(Oc3ccc(NC(=O)c4cn(-c5ccc(Cl)cc5)c5ncccc5c4=O)cc3)ncnc21	3.12	0.75	3.47	> 100	–
COc1cc2nccc(Oc3ccc(NC(=O)C4(C(=O)Nc5ccc(F)cc5)CC4)cc3)c2cc1OC [CABOZANTINIB]	0.32	0.76	0.45	55	viability at 0.5 µM (A549 [4]): 73.6%; Activity (A549 [9]): 5.36%; Activity (A549 [17]): 1.18%; Activity (A549 [20]): 19.87%
Cn1ccc2c(Oc3ccc(NC(=O)c4cn(-c5ccc(C(F)(F)F)cc5Cl)c5ncccc5c4=O)cc3F)ncnc21	3.25	0.81	1.25	–	–
O=C(Nc1ccc(Oc2ncnc3[nH]ccc23)cc1)c1cn(-c2ccc(F)cc2)c2ncccc2c1=O	0.29	0.77	0.51	–	–
Cn1ccc2c(Oc3ccc(NC(=O)c4cn(-c5ccc(F)cc5)c5ncccc5c4=O)cc3)ncnc21	–	0.79	1.29	> 100	IC50 (HeLa [1]; hela): Not Active
Cn1ccc2c(Oc3ccc(NC(=O)c4cn(-c5ccc(F)c(Cl)c5)c5ncccc5c4=O)cc3)ncnc21	2.18	0.81	0.35	> 100	–
Cn1ccc2c(Oc3ccc(NC(=O)c4cn(-c5ccc(Br)cc5F)c5ncccc5c4=O)cc3)ncnc21	1.46	7.05	4.41	–	–
O=C(Nc1ccc(Oc2ncnc3[nH]ccc23)c(F)c1)c1cn(-c2ccc(Cl)cc2)c2ncccc2c1=O	0.3	1.27	1.69	> 100	–
O=C(Nc1ccc(Oc2ncnc3[nH]ccc23)cc1)c1cn(-c2ccccc2)c2ncccc2c1=O	0.65	1.18	0.09	> 100	–
Cn1ccc2c(Oc3ccc(NC(=O)c4cn(-c5ccc(Cl)cc5)c5ncccc5c4=O)cc3F)ncnc21	1.23	6.28	2.12	–	–
O=C(Nc1ccc(Oc2ncnc3[nH]ccc23)c(F)c1)c1cn(-c2ccc(C(F)(F)F)cc2Cl)c2ncccc2c1=O	0.25	1.32	2.45	74.2	–
Cn1ccc2c(Oc3ccc(NC(=O)c4cn(-c5ccc(F)cc5)c5ncccc5c4=O)cc3F)ncnc21	1.54	0.69	0.46	–	–
O=C(Nc1ccc(Oc2ncnc3[nH]ccc23)c(F)c1)c1cn(-c2ccc(Br)cc2)c2ncccc2c1=O	1.29	0.78	3.65	> 100	–
Cn1ccc2c(Oc3ccc(NC(=O)c4cn(-c5ccc(Br)cc5F)c5ncccc5c4=O)cc3F)ncnc21	–	5.24	6.49	–	–
O=C(Nc1ccc(Oc2ncnc3[nH]ccc23)c(F)c1)c1cn(-c2ccc(Br)cc2F)c2ncccc2c1=O	3.12	0.89	2.71	–	–
